The record followed here is ChEMBL document CHEMBL1127351, “Technetium-99m N,N'-bis(2-mercapto-2-methylpropyl)-2-aminobenzylamine: technetium-99m complexes of a novel bis(aminoethanethiol) ligand” (J Med Chem, 1994).

The species entered for data set [1] is Rattus norvegicus. In words: Biodistribution of compound was tested in rat lung at 60 min. It counts as ADME, organism-based. To be noted: in vivo, 1 h. In short, it runs like this: (§1)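 Male Sprague-Dawley rats (200–300 g) under ether anesthesia got an iv injection of 0.2 mL saline containing the 99mTc complex (2–5 μCi). At set times, blood was drawn by cardiac puncture and rats were killed by cardiectomy. Organs were excised, weighed and gamma-counted. % dose/organ was taken against diluted injected-dose standards. Values are the mean of three rats ± SEM.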

Data set [2] is filed under the species Rattus norvegicus. Description: Biodistribution of compound was tested in rat spleen at 60 min. Conditions: in vivo, 1 h. Type of data set: ADME, organism-based. In outline: as §1
The species named for data set [3] is Rattus norvegicus. Description: Biodistribution of compound was tested in rat spleen at 2 min. It counts as ADME, organism-based. Conditions: in vivo. In short, it runs like this:
as §1

The species named for data set [4] is Rattus norvegicus. Description: Biodistribution of compound was tested in rat muscle at 60 min. Conditions: in vivo, 1 h. It counts as ADME, organism-based, Muscle tissue. In short, it runs like this:
as §1

The species named for data set [5] is Rattus norvegicus. In words: Biodistribution of compound was tested in rat kidney at 15 min. Type of data set: ADME, organism-based. To be noted: in vivo, 0.25 h. In outline:
as §1

Data set [6] is filed under the species Rattus norvegicus. Description: Biodistribution of compound was tested in rat brain at 15 min. Conditions: in vivo, 0.25 h. Type of data set: ADME, organism-based. In short, it runs like this:
as §1

The species named for data set [7] is Rattus norvegicus. Description: Biodistribution of compound was tested in rat blood at 2 min. It counts as ADME, organism-based. Conditions: in vivo. In outline:
as §1

Data set [8] is filed under the species Rattus norvegicus. Description: Biodistribution of compound was tested in rat kidney at 60 min. It counts as ADME, organism-based. To be noted: in vivo, 1 h. In outline: as §1
For data set [9], the species on record is Rattus norvegicus. In words: Biodistribution of compound was tested in rat liver at 60 min. It counts as ADME, organism-based. Conditions: in vivo, 1 h. In outline:
as §1

Data set [10] is filed under the species Rattus norvegicus. In words: Biodistribution of compound was tested in rat skin at 60 min. It counts as ADME, organism-based, Zone of skin. Conditions: in vivo, 1 h. In outline:
as §1

The species entered for data set [11] is Rattus norvegicus. Description: Biodistribution of compound was tested in rat brain at 60 min. It counts as ADME, organism-based. Conditions: in vivo, 1 h. In short, it runs like this:
as §1

The species entered for data set [12] is Rattus norvegicus. Description: Biodistribution of compound was tested in rat kidney at 2 min. To be noted: in vivo. It counts as ADME, organism-based. In outline: as §1
Data set [13] is filed under the species Rattus norvegicus. In words: Biodistribution of compound was tested in rat brain at 2 min. It counts as ADME, organism-based. To be noted: in vivo. In short, it runs like this: as §1
For data set [14], the species on record is Rattus norvegicus. Description: Biodistribution of compound was tested in rat muscle at 15 min. Conditions: in vivo, 0.25 h. It counts as ADME, organism-based, Muscle tissue. In short, it runs like this: as §1
The species entered for data set [15] is Rattus norvegicus. Description: Biodistribution of compound was tested in rat blood at 60 min. Type of data set: ADME, organism-based. Conditions: in vivo, 1 h. In outline: as §1
The species named for data set [16] is Rattus norvegicus. In words: Biodistribution of compound was tested in rat lung at 15 min. It counts as ADME, organism-based. To be noted: in vivo, 0.25 h. In short, it runs like this: as §1
Data set [17] is filed under the species Rattus norvegicus. In words: Biodistribution of compound was tested in rat muscle at 2 min. It counts as ADME, organism-based, Muscle tissue. Conditions: in vivo. In outline:
as §1

Data set [18] is filed under the species Rattus norvegicus. Description: Biodistribution of compound was tested in rat liver at 2 min. Type of data set: ADME, organism-based. To be noted: in vivo. In outline:
as §1

The species named for data set [19] is Rattus norvegicus. Description: Biodistribution of compound was tested in rat heart at 2 min. Type of data set: ADME, organism-based. Conditions: in vivo. In outline:
as §1

For data set [20], the species on record is Rattus norvegicus. Description: Biodistribution of compound was tested in rat heart at 15 min. Type of data set: ADME, organism-based. To be noted: in vivo, 0.25 h. In outline:
as §1

For data set [21], the species on record is Rattus norvegicus. In words: Biodistribution of compound was tested in rat spleen at 15 min. It counts as ADME, organism-based. To be noted: in vivo, 0.25 h. In short, it runs like this: as §1
The species entered for data set [22] is Rattus norvegicus. In words: Biodistribution of compound was tested in rat liver at 15 min. To be noted: in vivo, 0.25 h. It counts as ADME, organism-based. In short, it runs like this:
as §1

The species named for data set [23] is Rattus norvegicus. Description: Biodistribution of compound was tested in rat blood at 15 min. Type of data set: ADME, organism-based. To be noted: in vivo, 0.25 h. In short, it runs like this: as §1
The species named for data set [24] is Rattus norvegicus. Description: Biodistribution of compound was tested in rat heart at 60 min. Type of data set: ADME, organism-based. To be noted: in vivo, 1 h. In outline: as §1
Data set [25] is filed under the species Rattus norvegicus. In words: Biodistribution of compound was tested in rat lung at 2 min. Type of data set: ADME, organism-based. To be noted: in vivo. In outline:
as §1

The species named for data set [26] is Rattus norvegicus. Description: Biodistribution of compound was tested in rat skin at 15 min. To be noted: in vivo, 0.25 h. Type of data set: ADME, organism-based, Zone of skin. In short, it runs like this:
as §1

The species named for data set [27] is Rattus norvegicus. In words: Biodistribution of compound was tested in rat skin at 2 min. Conditions: in vivo. Type of data set: ADME, organism-based, Zone of skin. In outline: as §1
The species entered for data set [28] is Rattus norvegicus. In words: Biodistribution of compound was tested in rat lung at 30 min. It counts as ADME, organism-based. Conditions: in vivo, 0.5 h. In short, it runs like this:
as §1

The species named for data set [29] is Rattus norvegicus. Description: Biodistribution of compound was tested in rat muscle at 30 min. It counts as ADME, organism-based, Muscle tissue. To be noted: in vivo, 0.5 h. In short, it runs like this: as §1
Data set [30] is filed under the species Rattus norvegicus. In words: Biodistribution of compound was tested in rat brain at 30 min. It counts as ADME, organism-based. To be noted: in vivo, 0.5 h. In short, it runs like this: as §1
For data set [31], the species on record is Rattus norvegicus. In words: Biodistribution of compound was tested in rat blood at 30 min. It counts as ADME, organism-based. To be noted: in vivo, 0.5 h. In outline: as §1
For data set [32], the species on record is Rattus norvegicus. Description: Biodistribution of compound was tested in rat kidney at 30 min. Type of data set: ADME, organism-based. To be noted: in vivo, 0.5 h. In short, it runs like this: as §1
For data set [33], the species on record is Rattus norvegicus. Description: Biodistribution of compound was tested in rat skin at 30 min. It counts as ADME, organism-based, Zone of skin. To be noted: in vivo, 0.5 h. In short, it runs like this:
as §1

The species named for data set [34] is Rattus norvegicus. Description: Biodistribution of compound was tested in rat spleen at 30 min. It counts as ADME, organism-based. Conditions: in vivo, 0.5 h. In outline:
as §1

The species entered for data set [35] is Rattus norvegicus. Description: Biodistribution of compound was tested in rat heart at 30 min. It counts as ADME, organism-based. Conditions: in vivo, 0.5 h. In short, it runs like this: as §1
The species named for data set [36] is Rattus norvegicus. Description: Biodistribution of compound was tested in rat liver at 30 min. Type of data set: ADME, organism-based. To be noted: in vivo, 0.5 h. In outline: as §1

As for technicium complex, the Dose/organ in data set [1] amounted to 0.5%; in data set [2] it was 0.68%; in [3] it was 0.64%; in [4], 20.08%; in [5] it was 1.54%; in [6] it was 0.72%. In addition, the Dose/organ in data set [7] is 4.37%; in data set [8] it was 0.93%; in data set [9] it was 20.75%; in [10], 16.5%; in data set [11] it was 0.21%; in data set [12] it was 3.58%. Besides, the Dose/organ in data set [13] is reported as 1.54%; in data set [14], 16.5%; in data set [15] it was 1.27%; in data set [16], 0.91%; in data set [17], 20.77%; in [18], 23.58%. Further, the Dose/organ in [19] was determined as 1.28%; in data set [20], 0.53%; in data set [21], 0.72%; in data set [22] it was 26.5%; in [23], 2%; in [24], 0.28%. For the same substance, the Dose/organ in data set [25] was found to be 1.79%; in data set [26], 10.45%; in [27], 13.48%.
As for tecnicium complex, the Dose/organ came to 0.68% in data set [3]; 1.98% in [28]; 8.12% in data set [7]; 3.3% in [12]; 13.52% in [29]; 1.07% in data set [13]. Moreover, the Dose/organ in [30] came out at 0.28%; in data set [17], 10.24%; in data set [18], 22.76%; in [31], 3.22%; in data set [19] it was 1.15%; in [32] it was 1.33%. Besides, the Dose/organ came to 11.94% in [33]; 0.3% in [34]; 4.47% in [25]; 0.24% in data set [35]; 22.65% in [36]; 3.94% in [27].
